Results published in ChEMBL document CHEMBL3102751, “Cholinesterase inhibitory activity versus aromatic core multiplicity: a facile green synthesis and molecular docking study of novel piperidone embedded thiazolopyrimidines” (Bioorg Med Chem, 2014).

What was measured:
[1] = biological target: Acetylcholinesterase (Electrophorus electricus, UniProt O42275); test: Inhibition of Electrophorus electricus acetylcholinesterase using acetylthiocholine iodide as substrate preincubated for 15 mins followed by substrate addition measured for 30 mins by Ellman's method
Acetylcholinesterase, sequence (O42275 whole entry): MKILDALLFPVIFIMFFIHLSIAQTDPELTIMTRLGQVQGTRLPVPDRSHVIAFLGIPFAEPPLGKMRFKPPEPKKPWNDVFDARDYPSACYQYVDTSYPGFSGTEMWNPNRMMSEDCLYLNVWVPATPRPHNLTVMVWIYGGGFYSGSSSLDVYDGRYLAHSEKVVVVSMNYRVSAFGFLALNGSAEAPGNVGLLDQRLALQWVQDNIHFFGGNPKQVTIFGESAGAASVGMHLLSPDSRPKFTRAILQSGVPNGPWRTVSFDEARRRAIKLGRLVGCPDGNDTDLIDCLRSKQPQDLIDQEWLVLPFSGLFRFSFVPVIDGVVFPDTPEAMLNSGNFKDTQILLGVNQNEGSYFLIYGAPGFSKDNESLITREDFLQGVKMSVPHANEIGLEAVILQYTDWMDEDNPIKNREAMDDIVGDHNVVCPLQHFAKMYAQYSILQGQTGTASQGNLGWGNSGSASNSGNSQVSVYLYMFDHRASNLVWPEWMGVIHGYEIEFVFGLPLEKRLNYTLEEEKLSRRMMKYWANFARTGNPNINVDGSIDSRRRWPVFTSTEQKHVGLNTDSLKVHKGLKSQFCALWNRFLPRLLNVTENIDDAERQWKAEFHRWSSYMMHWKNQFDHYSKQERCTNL

[2] = Selectivity ratio of IC50 for Electrophorus electricus acetylcholinesterase to IC50 for equine serum butyrylcholinesterase
[3] = Selectivity ratio of IC50 for equine serum butyrylcholinesterase to IC50 for Electrophorus electricus acetylcholinesterase
[4] = biological target: Cholinesterase (Equus caballus, UniProt P81908); test: Inhibition of equine serum butyrylcholinesterase using S-butyrylthiocholine chloride as substrate preincubated for 15 mins followed by substrate addition measured for 30 mins by Ellman's method
Cholinesterase, sequence (P81908 whole entry): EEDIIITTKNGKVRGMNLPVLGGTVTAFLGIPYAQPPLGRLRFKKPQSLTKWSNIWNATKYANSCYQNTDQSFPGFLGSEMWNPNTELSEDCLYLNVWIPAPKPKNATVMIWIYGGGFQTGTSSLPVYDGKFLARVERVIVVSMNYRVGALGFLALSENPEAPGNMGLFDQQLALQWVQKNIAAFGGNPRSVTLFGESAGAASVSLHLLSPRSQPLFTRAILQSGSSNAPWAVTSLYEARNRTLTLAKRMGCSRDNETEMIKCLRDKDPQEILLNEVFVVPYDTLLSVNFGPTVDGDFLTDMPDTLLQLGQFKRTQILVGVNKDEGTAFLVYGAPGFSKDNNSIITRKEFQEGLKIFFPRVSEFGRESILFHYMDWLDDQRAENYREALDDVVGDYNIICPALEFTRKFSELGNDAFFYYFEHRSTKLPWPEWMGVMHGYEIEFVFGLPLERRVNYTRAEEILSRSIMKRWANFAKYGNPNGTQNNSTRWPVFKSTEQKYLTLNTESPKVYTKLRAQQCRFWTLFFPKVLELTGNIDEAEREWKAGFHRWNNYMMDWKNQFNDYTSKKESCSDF
Procedure, shortened: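 Modified Ellman assay in 0.1 M sodium phosphate buffer, pH 8. Samples were prepared in DMSO, with 1% DMSO in the final mix. Equine serum BChE was incubated with sample for 15 min at 25 °C. 10 mM DTNB stock was then added, followed by 14 mM S-butyrylthiocholine chloride stock. Absorbance at 412 nm was read for 30 min, and % inhibition was calculated relative to control.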

| SMILES | IC50 [1] [µM] | Ratio IC50 [2] | Ratio IC50 [3] | IC50 [4] [µM] |
| --- | --- | --- | --- | --- |
| COc1ccccc1/C=C1\CNCC2=C1N=C1SC=C(c3ccc(Cl)cc3)N1C2c1ccccc1OC (stereo not drawn) | 5.08 | 0.17 | 5.76 | 29.3 |
| COc1ccc(C2=CSC3=NC4=C(CNC/C4=C\c4ccc(F)cc4)C(c4ccc(F)cc4)N23)cc1 (stereo not drawn) | 22.4 | 0.84 | 1.18 | 26.5 |
| S=C1NC2/C(=C/c3ccccc3Cl)CNCC2C(c2ccccc2Cl)N1 (stereo not drawn) | 32.3 |  |  | 2.91 |
| COc1ccc(C2=CSC3=NC4=C(CNC/C4=C\c4ccc(Cl)cc4)C(c4ccc(Cl)cc4)N23)cc1 (stereo not drawn) | 8.44 | 0.66 | 1.52 | 12.8 |
| COc1ccccc1/C=C1\CNCC2=C1N=C1SC=C(c3ccc(F)cc3)N1C2c1ccccc1OC (stereo not drawn) | 5.5 | 0.63 | 1.59 | 8.75 |
| COc1ccccc1/C=C1\CNCC2C1NC(=S)NC2c1ccccc1OC (stereo not drawn) | 0.8 |  |  | 1.18 |
| Clc1ccc(/C=C2\CNCC3=C2N=C2SC=C(c4ccc(Cl)cc4)N2C3c2ccc(Cl)cc2)cc1 (stereo not drawn) | 5.37 | 0.2 | 5.11 | 27.4 |
| Fc1ccc(/C=C2\CNCC3C2NC(=S)NC3c2ccc(F)cc2)cc1 (stereo not drawn) | 37.2 |  |  | 28.8 |
| Cc1ccc(/C=C2\CNCC3=C2N=C2SC=C(c4ccc(F)cc4)N2C3c2ccc(C)cc2)cc1 (stereo not drawn) | 6.47 | 1.32 | 0.76 | 4.91 |
| Fc1ccc(C2=CSC3=NC4=C(CNC/C4=C\c4ccc(Cl)cc4)C(c4ccc(Cl)cc4)N23)cc1 (stereo not drawn) | 5.73 | 0.36 | 2.75 | 15.8 |
| COc1ccc(C2=CSC3=NC4=C(CNC/C4=C\c4ccccc4Cl)C(c4ccccc4Cl)N23)cc1 (stereo not drawn) | 7.97 | 0.63 | 1.58 | 12.6 |
| Cc1ccc(/C=C2\CNCC3C2NC(=S)NC3c2ccc(C)cc2)cc1 (stereo not drawn) | 37.5 |  |  | 6.27 |
| C1=C(c2ccccc2)N2C(=NC3=C(CNC/C3=C\c3ccccc3)C2c2ccccc2)S1 (stereo not drawn) | 1.47 | 0.84 | 1.19 | 1.74 |
| Fc1ccc(/C=C2\CNCC3=C2N=C2SC=C(c4ccccc4)N2C3c2ccc(F)cc2)cc1 (stereo not drawn) | 4.04 | 1.02 | 0.98 | 3.95 |
| COc1ccc(C2=CSC3=NC4=C(CNC/C4=C\c4ccccc4OC)C(c4ccccc4OC)N23)cc1 (stereo not drawn) | 12 | 0.64 | 1.55 | 18.6 |
| Clc1ccccc1/C=C1\CNCC2=C1N=C1SC=C(c3ccccc3)N1C2c1ccccc1Cl (stereo not drawn) | 2.05 | 0.77 | 1.3 | 2.68 |
| Clc1ccc(C2=CSC3=NC4=C(CNC/C4=C\c4ccccc4Cl)C(c4ccccc4Cl)N23)cc1 (stereo not drawn) | 5.2 | 0.68 | 1.47 | 7.65 |
| Cc1ccc(/C=C2\CNCC3=C2N=C2SC=C(c4ccccc4)N2C3c2ccc(C)cc2)cc1 (stereo not drawn) | 0.53 | 0.31 | 3.21 | 1.71 |
| COc1ccc(C2=CSC3=NC4=C(CNC/C4=C\c4ccccc4)C(c4ccccc4)N23)cc1 (stereo not drawn) | 15.9 | 1.52 | 0.65 | 10.4 |
| Fc1ccc(C2=CSC3=NC4=C(CNC/C4=C\c4ccccc4Cl)C(c4ccccc4Cl)N23)cc1 (stereo not drawn) | 6.03 | 0.76 | 1.3 | 4.63 |
| Clc1ccc(C2=CSC3=NC4=C(CNC/C4=C\c4ccccc4)C(c4ccccc4)N23)cc1 (stereo not drawn) | 23.9 | 0.54 | 1.86 | 44.3 |
| Fc1ccc(/C=C2\CNCC3=C2N=C2SC=C(c4ccc(Cl)cc4)N2C3c2ccc(F)cc2)cc1 (stereo not drawn) | 10.3 | 0.46 | 2.16 | 22.2 |
| Fc1ccc(/C=C2\CNCC3=C2N=C2SC=C(c4ccc(F)cc4)N2C3c2ccc(F)cc2)cc1 (stereo not drawn) | 13.2 | 0.83 | 1.2 | 15.8 |
| Fc1ccc(C2=CSC3=NC4=C(CNC/C4=C\c4ccccc4)C(c4ccccc4)N23)cc1 (stereo not drawn) | 20.3 | 2.57 | 0.39 | 7.91 |
| Clc1ccc(/C=C2\CNCC3=C2N=C2SC=C(c4ccccc4)N2C3c2ccc(Cl)cc2)cc1 (stereo not drawn) | 1.62 | 0.74 | 1.35 | 2.18 |
| COc1ccccc1/C=C1\CNCC2=C1N=C1SC=C(c3ccccc3)N1C2c1ccccc1OC (stereo not drawn) | 4.23 | 1.03 | 0.97 | 4.1 |
| Cc1ccc(/C=C2\CNCC3=C2N=C2SC=C(c4ccc(Cl)cc4)N2C3c2ccc(C)cc2)cc1 (stereo not drawn) | 21.7 | 0.67 | 1.5 | 32.6 |
| COc1ccc(C2=CSC3=NC4=C(CNC/C4=C\c4ccc(C)cc4)C(c4ccc(C)cc4)N23)cc1 (stereo not drawn) | 10.4 | 0.99 | 1.01 | 10.5 |
| S=C1NC2/C(=C/c3ccc(Cl)cc3)CNCC2C(c2ccc(Cl)cc2)N1 (stereo not drawn) | 2.25 |  |  | 6.26 |
| S=C1NC2/C(=C/c3ccccc3)CNCC2C(c2ccccc2)N1 (stereo not drawn) | 19.3 |  |  | 3.78 |
